Screening results as filed in PubChem.
FAS TE block: FAS thioesterase (human) inhibition; P49327; recombinant FAS-TE, OMFH fluorogenic substrate, fluorescence endpoint; inhibition, % at 15 µM; 360,000 tested, 0.67% active; AID 602261;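 active = compounds whose normalised, plate-corrected inhibition of enzyme fluorescence in the single-dose primary screen is 50% or more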;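 note: 0% = DMSO with enzyme and 100% = substrate without enzyme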
ADAM17 inh: inhibits human ADAM17; P78536; recombinant ADAM17, EDANS/DABCYL FRET peptide cleavage; inhibition, % at 6.95 µM; 370,000 tested, 0.83% active;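 active = inhibition above the mean of compounds lying between control limits plus 3 SD, set per campaign, cut at about 8.5% in these data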;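 note: 0% = DMSO-only wells as the low control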
ADAM10 inh: ADAM10 inhibition, QFRET primary screen. O14672. recombinant ADAM10, EDANS/DABCYL FRET peptide cleavage, 3 h. inhibition, % at 7 µM. 370,000 tested, 0.62% active;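 active = inhibition above a per-campaign cutoff equal to the mean of compounds falling between control-based bounds plus 3 SD, cut at about 20% in these data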;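 note: 0% = DMSO wells while the 100% control is not disclosed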
Arrestin-AP2 inh: blocks beta-arrestin peptide binding to AP2 adaptin. FITC-arrestin peptide / GST-AP2 beads, flow cytometry; AP2 beta2 appendage carries R879A mutation. inhibition, % at 10 µM. 340,000 tested, 0.31% active;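 active = inhibition above a set limit, near 3 SD of compounds lacking own fluorescence, cut at about 54% in these data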;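 note: plate controls were DMSO wells for no effect and 5 µM unlabelled arrestin peptide for full effect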
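Measured by: flow cytometry, FL1 (488/535 nm); Material: AP2 appendage R879A on GSH beads; Evaluation: percent response; Timing: pre-incubation 12 min, peptide binding 1 h, room temperature; Also added: 50 nM FITC-arrestin peptide; Medium: PBS with 0.05% Tween 20 and 0.1% BSA.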
CaV13 ICDI inh: Disruptors of the CACNA1D IQ motif to Ca2+-dependent inactivation inhibitor domain association, primary screening, Förster resonance energy transfer in intact living …; HEK cells, CFP/YFP FRET ICDI-IQ, plate reader, 10 min; percent FRET-ratio fall versus neutral wells; 340,000 tested, 0.098% active; inhibition, % at 12.3 µM;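 active = mean replicate inhibition of at least 30% and at least 1% of replicates passing that level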;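 note: 0% = median of the neutral control wells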
NRP1-CendR mod: alters CendR peptide binding to human NRP-1 | O14786 | FAM-RPARPAR peptide binding to NRP-1, fluorescence polarization | 360,000 tested, 0.85% active | inhibition, % at 25 µM | AID 602438;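 active = inhibition or corrected inhibition above about 18%, plus a signal ratio from 0.5 to 1.5, limit read from the data, passing the limit was not always enough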
ADAM10 confirm: human ADAM10 inhibition, confirmation. shares compounds with ADAM10 inh. ADAM10 QFRET peptide cleavage, EDANS fluorescence. inhibition, % at 6.95 µM. 2,100 tested, 1% active. AID 743208;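 active = inhibition above about 20% chosen separately for each screening run, limit read from the data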;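 note: 0% = DMSO wells and 100% = marimastat wells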
ADAM17 counter: ADAM17 inhibition, counter-screen for ADAM10 exosite hits; shares compounds with ADAM10 inh; ADAM17 QFRET peptide cleavage, EDANS fluorescence; inhibition, % at 6.95 µM; 2,100 tested, 0.5% active;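 active = mean triplicate inhibition above the solvent-only control wells' mean plus 3 SD, cut at about 12% in these data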;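 note: 0% = DMSO wells and 100% = marimastat wells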
ADAM10 ctr: counter-screen for ADAM17 exosite inhibitors: inhibitors of human ADAM10; shares compounds with ADAM17 inh; AID 743256; recombinant ADAM10, EDANS/DABCYL FRET peptide cleavage, 3 h; 2,900 tested, 47% active; inhibition, % at 6.95 µM;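 active = mean inhibition over the triplicate runs exceeds the activity threshold set in the earlier primary screen, cut at about 20% in these data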;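 note: 0% = DMSO wells and 100% = marimastat wells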
ADAM17 confirm: confirmation of inhibitors of human ADAM17; 2,900 tested, 65% active; AID 743257; recombinant ADAM17, EDANS/DABCYL QFRET peptide cleavage; inhibition, % at 6.95 µM; shares compounds with ADAM17 inh;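 active = mean inhibition across replicates above the hit cutoff set in the primary screen, cut at about 8.5% in these data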;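 note: 0% = DMSO wells and 100% = marimastat wells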
Starred values were filed as active, the others as inactive. The list is not random: actives were taken first. Their share in the collection is about 2.9%.

Screening COc1ccc(OC)c(-c2csc(NC(=O)CSc3ccccc3)n2)c1 returned FAS TE block 16.8, ADAM17 inh 10.2*, ADAM10 inh 19.9*, Arrestin-AP2 inh -0.6, CaV13 ICDI inh -3.9, NRP1-CendR mod -17.1, ADAM10 confirm 5.6, ADAM17 counter 1.9, ADAM10 ctr 24.6* and ADAM17 confirm 10.9*.
Cc1ccccc1-c1noc(-c2ccc(O)cc2)n1 was read as FAS TE block 13.3, ADAM17 inh 12.9*, ADAM10 inh 32.6*, Arrestin-AP2 inh 28.5, CaV13 ICDI inh -7.3, NRP1-CendR mod 2.1, ADAM10 confirm 1.8, ADAM17 counter 0.4, ADAM10 ctr 18.5 and ADAM17 confirm 12.0*.
Screening Cn1c(NCC2CCCCC2)nc2cc(-c3ccsc3)sc2c1=O returned FAS TE block 22.2, ADAM17 inh -1.7, ADAM10 inh -1.8, CaV13 ICDI inh -13.9 and NRP1-CendR mod -8.8.
CC(C)NC(=O)C1(C)CCCN1C(=O)c1ccccc1Br (centres undefined) was read as FAS TE block -1.8, ADAM17 inh -2.9, ADAM10 inh -3.5, CaV13 ICDI inh -6.6 and NRP1-CendR mod 9.6.
Screening CCc1nc(N2CCN(C(=S)NCCCOC)CC2)c2c3c(sc2n1)CCCC3 returned FAS TE block 27.0, ADAM17 inh 14.0*, ADAM10 inh 20.2*, Arrestin-AP2 inh 0.6, CaV13 ICDI inh -20.8, NRP1-CendR mod 0.1, ADAM10 confirm 4.0, ADAM17 counter 1.8, ADAM10 ctr 13.4 and ADAM17 confirm 7.5.
O=C(CNc1cccc(Br)c1)Nc1ccc(S(=O)(=O)N2CCCCC2)cc1 was read as FAS TE block 25.7, ADAM17 inh 16.0*, ADAM10 inh 27.3*, CaV13 ICDI inh -4.7, NRP1-CendR mod 6.7, ADAM10 confirm 8.4, ADAM17 counter 2.5, ADAM10 ctr 32.1* and ADAM17 confirm 20.6*.
For COc1ccc(N=C2SC(CC(=O)Nc3cccc(Cl)c3)C(=O)N2Cc2ccco2)cc1 (centres undefined) the results were FAS TE block 35.1, ADAM17 inh 13.9*, ADAM10 inh 21.2*, Arrestin-AP2 inh -11.4, CaV13 ICDI inh -5.6, NRP1-CendR mod -14.7, ADAM10 confirm 9.5, ADAM17 counter 3.0, ADAM10 ctr 23.2* and ADAM17 confirm 15.7*.
CCCOc1ccc(C2C(C(=O)c3ccc(C)o3)=C(O)C(=O)N2Cc2ccco2)cc1 (centres undefined) was read as FAS TE block 28.5, ADAM17 inh 0.6, ADAM10 inh -7.8, Arrestin-AP2 inh -15.8, CaV13 ICDI inh -3.2 and NRP1-CendR mod -2.0.
`O=C(OC12CCCN(C1)/C(=C/c1ccccc1)C2)C1CCCC1` (centres undefined) gave ADAM17 inh -2.5 and ADAM10 inh -7.9.
Screening O=c1cc(NS(=O)(=O)c2ccccc2)nc(SCc2ccc(Cl)cc2)[nH]1 returned FAS TE block 29.6, ADAM17 inh 10.5*, ADAM10 inh 20.0*, Arrestin-AP2 inh -0.1, CaV13 ICDI inh -4.0, NRP1-CendR mod 2.9, ADAM10 confirm 9.9, ADAM17 counter 3.4, ADAM10 ctr 24.8* and ADAM17 confirm 13.7*.
